Test results as given in ChEMBL document CHEMBL1287769, “Investigating the activity of 2-substituted alkyl-6-(2,5-dioxopyrrolidin-1-yl)hexanoates as skin penetration enhancers” (Bioorg Med Chem, 2010).

What was measured:
[1] = Lipophilicity, log K of the compound in methanol-water mixture by HPLC; type: physicochemical
In short: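 Isocratic RP-HPLC on end-capped C18 column, methanol as organic modifier in mobile phase at various amounts, 25 °C, detection 204 nm. Dead time from KI in methanol. Capacity factor k = (tR − tD)/tD; log k used as lipophilicity index.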

[2] = Potentiation of theophylline transdermal permeation in pig ear skin after 24 hrs by Franz diffusion cells method relative to untreated control; type: functional, Sus scrofa
In short: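 Thawed full-thickness porcine ear skin, epidermis up, in vertical Franz cell (0.635 cm2 donor area). Receptor: PBS pH 7.4, 37 °C, stirred; skin equilibrated 0.5 h. Donor: enhancer 20 mg in PG 0.5 mL plus theophylline 5 mg in water 0.5 mL, sonicated; controls without enhancer. Receptor sampled at 1, 2, 4, 8, 12, 24 h, theophylline by HPLC at 280 nm. Steady-state flux from linear region; ER = flux with/without enhancer; ≥3 determinations, ≥2 animals.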

SK-N-MC = assay: Antiproliferative activity against human SK-N-MC cells after 72 hrs by MTT assay; type: cell-based
In short: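 SK-N-MC cells (ATCC) grown in MEM with 10% FBS, pyruvate, non-essential amino acids, glutamine, antibiotics, fungizone at 37 °C, 5% CO2. Seeded 1.5 × 10^4 cells/well in medium with human diferric transferrin 1.25 µM ([Fe] = 2.5 µM), compounds 0–25 µM, 72 h. MTT added for 2 h, solubilized in SDS/isobutanol/HCl, read at 570 nm. IC50 = concentration reducing absorbance to 50% of untreated control; mean ± SD, n = 3.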

Structure (SMILES) | log K [1] | fold change (FC) [2] | IC50 (SK-N-MC) [µM]
CCCCCCCCCCCCOC(=O)C(CCCCN1C(=O)CCC1=O)N1CCOCC1 (stereo unspecified) | 0.9221 | 1.92 | > 6.25
CCOC(=O)C(CCCCN1C(=O)CCC1=O)N1CCCCC1=O (stereo unspecified) | -0.9565 | – | –
CCOC(=O)C(CCCCN1C(=O)CCC1=O)N1CCOCC1 (stereo unspecified) | -0.7951 | – | –
CCCCCCOC(=O)C(CCCCN1C(=O)CCC1=O)N1CCCCC1=O (stereo unspecified) | -0.2356 | 2.33 | > 6.25
CCCCCCCOC(=O)C(CCCCN1C(=O)CCC1=O)N1CCCCC1=O (stereo unspecified) | -0.0685 | 2.17 | > 6.25
CCCCCCCCOC(=O)C(CCCCN1C(=O)CCC1=O)N1CCCCC1=O (stereo unspecified) | 0.0973 | 1.88 | > 6.25
CCCCCCCCCOC(=O)C(CCCCN1C(=O)CCC1=O)N1CCCCC1=O (stereo unspecified) | 0.2638 | 1.81 | > 6.25
CCCCCCCCCCOC(=O)C(CCCCN1C(=O)CCC1=O)N1CCCCC1=O (stereo unspecified) | 0.4285 | 1.63 | > 6.25
CCCCCCCCCCCOC(=O)C(CCCCN1C(=O)CCC1=O)N1CCCCC1=O (stereo unspecified) | 0.5894 | 2.36 | > 6.25
CCCCCCCCCCCCOC(=O)C(CCCCN1C(=O)CCC1=O)N1CCCCC1=O (stereo unspecified) | 0.7413 | 1.75 | > 6.25
CCCCCCOC(=O)C(CCCCN1C(=O)CCC1=O)N1CCOCC1 (stereo unspecified) | -0.0736 | 2.11 | > 6.25
CCCCCCCOC(=O)C(CCCCN1C(=O)CCC1=O)N1CCOCC1 (stereo unspecified) | 0.0934 | 1.26 | > 6.25
CCCCCCCCOC(=O)C(CCCCN1C(=O)CCC1=O)N1CCOCC1 (stereo unspecified) | 0.2613 | 1.8 | > 6.25
CCCCCCCCCOC(=O)C(CCCCN1C(=O)CCC1=O)N1CCOCC1 (stereo unspecified) | 0.4177 | 1.49 | > 6.25
CCCCCCCCCCOC(=O)C(CCCCN1C(=O)CCC1=O)N1CCOCC1 (stereo unspecified) | 0.5834 | 1.71 | > 6.25
CCCCCCCCCCCOC(=O)C(CCCCN1C(=O)CCC1=O)N1CCOCC1 (stereo unspecified) | 0.7588 | 1.61 | > 6.25
CC(=O)N(O)CCCCCNC(=O)CCC(=O)N(O)CCCCCNC(=O)CCC(=O)N(O)CCCCCN [DEFEROXAMINE] | – | – | 17.1
CCCCCCCC/C=C\CCCCCCCC(=O)O [OLEIC ACID] | – | 1.13 | –
